Assay results taken from ChEMBL document CHEMBL4811300, “Design, synthesis, and biological evaluation of novel bifunctional thyrointegrin antagonists for neuroblastoma” (Bioorg Med Chem, 2021).

Experiments:
[1] = Drug uptake in human SK-N-F1 cells at 10 uM measured upto 60 mins by LC-MS/MS analysis; assay type: ADME, cell-based; settings: sk-n-fi, 1 h
Method in brief: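 SK-N-F1 cells (~1M) were exposed to compound at 10 uM per the figure legend; the methods text gives 1 µM. Incubation lasted 15, 30 and 60 min. Cells were washed with PBS, pelleted at 5,000g for 10 min, homogenized in acetonitrile and extracted. The residue was reconstituted in acetonitrile/water 80/20. Quantification was by LC-MS/MS (positive ESI MRM) against 1–1000 ng/mL standards.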

[2] = test system: SK-N-FI; test: Antitumor activity against human SK-N-FI cells xenografted in Ncr nude mouse assessed as reduction of tumor weight at 3 mg/kg, sc dosed daily up to 20 days relative to control; assay type: functional; design: scale not given: the % may be the effect or the level left; settings: time day <=20
Method in brief: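 SK-N-F1 xenografts: 2 million cells per implant, 4 mice per group, with treatment starting once tumors reached 500 mm³. Dosing was 3 mg/kg s.c. once daily for 20 days (the methods say 21) against PBS vehicle control. Animals were sacrificed at study end, and tumors were excised and weighed.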

[3] = test system: SK-N-FI; test: Antitumor activity against human SK-N-FI cells xenografted in Ncr nude mouse assessed as increase in necrotic cells in tumor at 3 mg/kg, sc dosed daily up to 20 days by H and E staining based light microscopic analysis relative to control; assay type: functional; settings: time day <=20
Method in brief: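 SK-N-F1 cells (2 million per implant) were grown in mice (4 per group) until tumors reached 500 mm³. Mice were then dosed at 3 mg/kg s.c. once daily for 20 days against PBS vehicle; the methods section states 21 days. Harvested tumors were fixed in 10% formalin for at least 48 h, paraffin-embedded, sectioned and H&E stained. Necrosis, fibrosis and debris area was scored microscopically at 4X, 10X and 40X.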

With `N=C(N)NCc1cccc(I)c1` [IOBENGUANE] the Drug uptake [1] was “Active”.
In the case of `CC(C)(C)OC(=O)NCc1ccc(OCCOCCOCCOCCOCCOCCOCCn2cc(COc3c(I)cc(Oc4c(I)cc(CC(=O)O)cc4I)cc3I)nn2)cc1`, the Drug uptake [1] is reported as “Active”.
`N=C(N)NCc1ccc(OCCOCCOCCOCCOCCOCCOCCOCCN2CCN(CCCOc3c(I)cc(Oc4c(I)cc(CC(=O)O)cc4I)cc3I)CC2)cc1` showed an Activity [2] of 90% and an Activity [3] of 98%.
